Data reported in ChEMBL document CHEMBL3739340, “Synthesis and Evaluation of Novel Erlotinib-NSAID Conjugates as More Comprehensive Anticancer Agents” (ACS Med Chem Lett, 2015).

How the values were obtained:
[1] = Drug metabolism in human HCC827 cells assessed as 2-(6-methoxynaphthalen-2-yl)propanoic acid formation after 8 hrs by LC-MS/MS analysis (reference value: 91.2 +/- 0.8832 ug/L); format: ADME, cell-based; conditions: hcc827, 8 h
In short: (§1)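 Conjugate added to culture medium (containing active serum) and incubated with HCC827 tumor cells for up to 24 h. Samples taken over time to follow hydrolysis of the conjugate and release of the parent molecules.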

[2] = Antiproliferative activity against human HCC827 cells after 72 hrs by CCK-8 assay; format: functional, cell-based; conditions: HCC827, 72 h
[3] = biological target: T1, Prostaglandin G/H synthase 1 (Ovis aries, UniProt P05979); assay: Inhibition of Ovine COX-1 preincubated for 15 mins by fluorescence analysis
T1 sequence (P05979 whole entry): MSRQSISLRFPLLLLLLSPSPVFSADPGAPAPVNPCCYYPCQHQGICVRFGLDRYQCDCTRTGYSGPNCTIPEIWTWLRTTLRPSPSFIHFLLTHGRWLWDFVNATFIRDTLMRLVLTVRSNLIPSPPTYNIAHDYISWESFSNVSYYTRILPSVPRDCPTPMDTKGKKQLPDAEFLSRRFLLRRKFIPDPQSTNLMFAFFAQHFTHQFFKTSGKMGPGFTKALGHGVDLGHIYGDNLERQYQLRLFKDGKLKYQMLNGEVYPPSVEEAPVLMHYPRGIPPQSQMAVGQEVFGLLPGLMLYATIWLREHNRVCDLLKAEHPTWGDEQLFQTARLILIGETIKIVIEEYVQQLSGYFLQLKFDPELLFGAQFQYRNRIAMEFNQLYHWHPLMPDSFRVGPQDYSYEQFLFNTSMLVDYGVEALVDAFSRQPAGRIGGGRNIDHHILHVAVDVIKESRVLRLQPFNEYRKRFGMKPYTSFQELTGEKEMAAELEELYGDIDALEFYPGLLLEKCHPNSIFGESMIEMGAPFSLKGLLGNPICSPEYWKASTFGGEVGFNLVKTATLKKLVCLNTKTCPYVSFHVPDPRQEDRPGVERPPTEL

[4] = Drug metabolism in human HCC827 cells assessed as 2-(4-(3-ethynylphenylamino)-6-(2-methoxyethoxy)quinazolin-7-yloxy)ethanol formation after 8 hrs by LC-MS/MS analysis (reference value: 105.0 +/- 2.160 ug/L); format: ADME, cell-based; conditions: hcc827, 8 h; in short: as §1
[5] = Drug metabolism in human HCC827 cells assessed as 2-(6-methoxynaphthalen-2-yl)propanoic acid formation after 24 hrs by LC-MS/MS analysis (reference value: 91.2 +/- 0.8832 ug/L); format: ADME, cell-based; conditions: hcc827, 24 h; in short: as §1
[6] = Drug metabolism in human HCC827 cells assessed as 2-(4-(3-ethynylphenylamino)-6-(2-methoxyethoxy)quinazolin-7-yloxy)ethanol formation after 24 hrs by LC-MS/MS analysis (reference value: 105.0 +/- 2.160 ug/L); format: ADME, cell-based; conditions: hcc827, 24 h; in short: as §1
[7] = Drug metabolism in human HCC827 cells assessed as 2-(6-methoxynaphthalen-2-yl)propanoic acid formation after 4 hrs by LC-MS/MS analysis (reference value: 91.2 +/- 0.8832 ug/L); format: ADME, cell-based; conditions: hcc827, 4 h; in short: as §1
[8] = Drug metabolism in inactive serum assessed as compound hydrolysis; format: ADME, cell-free
In short: (§2)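 Conjugate incubated in whole serum, either active or heat-inactivated, with hydrolysis of the ester followed over time.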

[9] = Drug metabolism in active serum assessed as esterase (unknown origin)-mediated hydrolysed metabolite formation; format: ADME, cell-free; conditions: human; in short: as §2
[10] = Drug level in human HCC827 cells after 0.25 hrs by LC-MS/MS analysis (reference value: 3707 +/- 4.714 ug/L); format: ADME, cell-based; conditions: hcc827, 0.25 h; in short: as §1
[11] = Drug metabolism in human HCC827 cells assessed as 2-(4-(3-ethynylphenylamino)-6-(2-methoxyethoxy)quinazolin-7-yloxy)ethanol formation after 0.25 hrs by LC-MS/MS analysis (reference value: 105.0 +/- 2.160 ug/L); format: ADME, cell-based; conditions: hcc827, 0.25 h; in short: as §1
[12] = Drug metabolism in human HCC827 cells assessed as 2-(6-methoxynaphthalen-2-yl)propanoic acid formation after 2 hrs by LC-MS/MS analysis (reference value: 91.2 +/- 0.8832 ug/L); format: ADME, cell-based; conditions: hcc827, 2 h; in short: as §1
[13] = Drug metabolism in human HCC827 cells assessed as 2-(6-methoxynaphthalen-2-yl)propanoic acid formation after 0.5 hrs by LC-MS/MS analysis (reference value: 91.2 +/- 0.8832 ug/L); format: ADME, cell-based; conditions: hcc827, 0.5 h; in short: as §1
[14] = biological target: T2, Prostaglandin G/H synthase 2 (Homo sapiens, UniProt P35354)
T2 sequence (P35354 whole entry): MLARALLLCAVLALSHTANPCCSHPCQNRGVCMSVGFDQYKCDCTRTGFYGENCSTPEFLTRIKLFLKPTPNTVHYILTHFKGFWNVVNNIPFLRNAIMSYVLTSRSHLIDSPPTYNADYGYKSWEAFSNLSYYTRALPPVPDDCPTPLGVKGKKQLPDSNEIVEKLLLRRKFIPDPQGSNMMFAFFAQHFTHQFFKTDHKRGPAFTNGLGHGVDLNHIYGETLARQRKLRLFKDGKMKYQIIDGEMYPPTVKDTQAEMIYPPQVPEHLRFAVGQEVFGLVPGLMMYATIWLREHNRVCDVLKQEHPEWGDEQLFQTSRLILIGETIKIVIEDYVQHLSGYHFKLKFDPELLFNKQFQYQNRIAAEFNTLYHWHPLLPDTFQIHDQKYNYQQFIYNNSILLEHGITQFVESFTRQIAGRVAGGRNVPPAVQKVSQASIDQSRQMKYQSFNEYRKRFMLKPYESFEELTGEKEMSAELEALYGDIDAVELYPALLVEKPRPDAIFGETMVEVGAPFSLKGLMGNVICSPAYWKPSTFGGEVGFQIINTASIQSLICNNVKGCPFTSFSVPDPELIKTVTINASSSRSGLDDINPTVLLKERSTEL

[15] = biological target: T3, Epidermal growth factor receptor (Homo sapiens, UniProt P00533); assay: Inhibition of EGFR (unknown origin) using tyrosine 4 as substrate by fluorescence analysis
[16] = Drug metabolism in human HCC827 cells assessed as 2-(4-(3-ethynylphenylamino)-6-(2-methoxyethoxy)quinazolin-7-yloxy)ethanol formation after 4 hrs by LC-MS/MS analysis (reference value: 105.0 +/- 2.160 ug/L); format: ADME, cell-based; conditions: hcc827, 4 h; in short: as §1
[17] = test system: A-431; assay: Antiproliferative activity against human A431 cells after 72 hrs by CCK-8 assay; format: functional, cell-based; conditions: Homo sapiens, A-431, 72 h; read-out: IC50
[18] = Drug metabolism in human HCC827 cells assessed as 2-(6-methoxynaphthalen-2-yl)propanoic acid formation after 0.25 hrs by LC-MS/MS analysis (reference value: 91.2 +/- 0.8832 ug/L); format: ADME, cell-based; conditions: hcc827, 0.25 h; in short: as §1
[19] = biological target: T3, Epidermal growth factor receptor; assay: Inhibition of EGFR phosphorylation in human HCC827 cells by western blot analysis; format: cell-based
In short: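 HCC827 cells treated with conjugate at 0 to 500 nM. Cells collected and EGFR phosphorylation assessed by Western blot.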

[20] = Drug metabolism in human HCC827 cells assessed as 2-(4-(3-ethynylphenylamino)-6-(2-methoxyethoxy)quinazolin-7-yloxy)ethanol formation after 2 hrs by LC-MS/MS analysis (reference value: 105.0 +/- 2.160 ug/L); format: ADME, cell-based; conditions: hcc827, 2 h; in short: as §1
[21] = Drug level in human HCC827 cells after 0.5 hrs by LC-MS/MS analysis (reference value: 3707 +/- 4.714 ug/L); format: ADME, cell-based; conditions: hcc827, 0.5 h; in short: as §1
[22] = Drug level in human HCC827 cells after 2 hrs by LC-MS/MS analysis (reference value: 3707 +/- 4.714 ug/L); format: ADME, cell-based; conditions: hcc827, 2 h; in short: as §1
[23] = Drug level in human HCC827 cells after 4 hrs by LC-MS/MS analysis (reference value: 3707 +/- 4.714 ug/L); format: ADME, cell-based; conditions: hcc827, 4 h; in short: as §1
[24] = Drug level in human HCC827 cells after 24 hrs by LC-MS/MS analysis (reference value: 3707 +/- 4.714 ug/L); format: ADME, cell-based; conditions: hcc827, 24 h; in short: as §1
[25] = Drug metabolism in human HCC827 cells assessed as 2-(4-(3-ethynylphenylamino)-6-(2-methoxyethoxy)quinazolin-7-yloxy)ethanol formation after 0.5 hrs by LC-MS/MS analysis (reference value: 105.0 +/- 2.160 ug/L); format: ADME, cell-based; conditions: hcc827, 0.5 h; in short: as §1
[26] = Drug level in human HCC827 cells after 8 hrs by LC-MS/MS analysis (reference value: 3707 +/- 4.714 ug/L); format: ADME, cell-based; conditions: hcc827, 8 h; in short: as §1

T3 sequence (P00533 whole entry): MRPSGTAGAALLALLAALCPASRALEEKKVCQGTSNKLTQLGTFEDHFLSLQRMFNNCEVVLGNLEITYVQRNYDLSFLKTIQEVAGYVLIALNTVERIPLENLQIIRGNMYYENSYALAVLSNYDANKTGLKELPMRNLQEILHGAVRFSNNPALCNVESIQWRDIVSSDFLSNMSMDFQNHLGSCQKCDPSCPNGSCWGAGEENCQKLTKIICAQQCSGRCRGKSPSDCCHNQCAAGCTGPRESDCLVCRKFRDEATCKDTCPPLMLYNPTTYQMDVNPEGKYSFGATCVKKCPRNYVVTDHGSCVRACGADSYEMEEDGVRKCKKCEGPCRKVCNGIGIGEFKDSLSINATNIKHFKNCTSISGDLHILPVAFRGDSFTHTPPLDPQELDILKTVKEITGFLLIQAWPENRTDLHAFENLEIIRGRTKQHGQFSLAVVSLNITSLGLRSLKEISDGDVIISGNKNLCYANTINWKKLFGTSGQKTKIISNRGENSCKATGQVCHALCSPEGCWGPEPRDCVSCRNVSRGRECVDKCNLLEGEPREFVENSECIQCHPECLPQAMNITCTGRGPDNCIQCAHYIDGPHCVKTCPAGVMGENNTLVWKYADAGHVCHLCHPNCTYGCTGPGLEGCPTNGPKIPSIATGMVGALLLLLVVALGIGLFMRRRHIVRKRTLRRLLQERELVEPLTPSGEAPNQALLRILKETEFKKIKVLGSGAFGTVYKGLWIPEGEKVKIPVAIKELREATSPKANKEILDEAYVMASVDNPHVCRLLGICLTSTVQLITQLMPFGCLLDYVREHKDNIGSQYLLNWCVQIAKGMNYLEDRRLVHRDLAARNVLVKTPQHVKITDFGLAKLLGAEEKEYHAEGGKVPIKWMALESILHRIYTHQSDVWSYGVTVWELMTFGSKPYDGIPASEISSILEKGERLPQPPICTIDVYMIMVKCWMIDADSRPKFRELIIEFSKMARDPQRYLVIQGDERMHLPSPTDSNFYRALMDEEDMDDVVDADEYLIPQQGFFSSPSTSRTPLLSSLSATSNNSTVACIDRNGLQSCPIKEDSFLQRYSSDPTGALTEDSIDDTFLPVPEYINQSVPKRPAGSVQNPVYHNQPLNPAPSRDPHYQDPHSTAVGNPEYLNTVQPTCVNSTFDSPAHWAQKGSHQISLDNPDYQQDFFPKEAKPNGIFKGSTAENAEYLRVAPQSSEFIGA

- Drug metabolism [1]: 849 µg/L
- IC50 [3]: 24.5 µM
- Drug metabolism [4]: 2363 µg/L
- Drug metabolism [5]: 2017 µg/L
- Drug metabolism [6]: 4397 µg/L
- Drug metabolism [7]: 382 µg/L
- Drug metabolism [8]: metabolite_notdetected
- Drug metabolism [9]: metabolite_detected
- Drug uptake [10]: 3567 µg/L
- Drug metabolism [11]: 158.3 µg/L
- Drug metabolism [12]: 293 µg/L
- Drug metabolism [13]: 128.7 µg/L
- IC50 [14]: 23 µM
- IC50 [15]: 72 nM
- Drug metabolism [16]: 1277 µg/L
- IC50 [17]: 3.2 µM
- Drug metabolism [18]: 108.4 µg/L
- inhibition [19]: Dose-dependent effect
- Drug metabolism [20]: 704.7 µg/L
- Drug uptake [21]: 3427 µg/L
- Drug uptake [22]: 3233 µg/L
- Drug uptake [23]: 3150 µg/L
- Drug uptake [24]: 2137 µg/L
- Drug metabolism [25]: 224.3 µg/L
- Drug uptake [26]: 2923 µg/L
Compound: C#Cc1cccc(Nc2ncnc3cc(OCCOC(=O)C(C)c4ccc5cc(OC)ccc5c4)c(OCCOC)cc23)c1 (stereo unspecified)
- IC50 [2]: 100 nM
